Values belong to the molecule of their own block, whether it stands above or below them.
Key:
[1] = biological target: T1, Metabotropic glutamate receptor 5 (Homo sapiens, UniProt P41594); experiment: Negative allosteric modulation of human mGluR5 expressed in HEK293 cells assessed as calcium mobilization by FLIPR assay; type: functional, cell-based
Target sequence in this assay (P41594 whole entry): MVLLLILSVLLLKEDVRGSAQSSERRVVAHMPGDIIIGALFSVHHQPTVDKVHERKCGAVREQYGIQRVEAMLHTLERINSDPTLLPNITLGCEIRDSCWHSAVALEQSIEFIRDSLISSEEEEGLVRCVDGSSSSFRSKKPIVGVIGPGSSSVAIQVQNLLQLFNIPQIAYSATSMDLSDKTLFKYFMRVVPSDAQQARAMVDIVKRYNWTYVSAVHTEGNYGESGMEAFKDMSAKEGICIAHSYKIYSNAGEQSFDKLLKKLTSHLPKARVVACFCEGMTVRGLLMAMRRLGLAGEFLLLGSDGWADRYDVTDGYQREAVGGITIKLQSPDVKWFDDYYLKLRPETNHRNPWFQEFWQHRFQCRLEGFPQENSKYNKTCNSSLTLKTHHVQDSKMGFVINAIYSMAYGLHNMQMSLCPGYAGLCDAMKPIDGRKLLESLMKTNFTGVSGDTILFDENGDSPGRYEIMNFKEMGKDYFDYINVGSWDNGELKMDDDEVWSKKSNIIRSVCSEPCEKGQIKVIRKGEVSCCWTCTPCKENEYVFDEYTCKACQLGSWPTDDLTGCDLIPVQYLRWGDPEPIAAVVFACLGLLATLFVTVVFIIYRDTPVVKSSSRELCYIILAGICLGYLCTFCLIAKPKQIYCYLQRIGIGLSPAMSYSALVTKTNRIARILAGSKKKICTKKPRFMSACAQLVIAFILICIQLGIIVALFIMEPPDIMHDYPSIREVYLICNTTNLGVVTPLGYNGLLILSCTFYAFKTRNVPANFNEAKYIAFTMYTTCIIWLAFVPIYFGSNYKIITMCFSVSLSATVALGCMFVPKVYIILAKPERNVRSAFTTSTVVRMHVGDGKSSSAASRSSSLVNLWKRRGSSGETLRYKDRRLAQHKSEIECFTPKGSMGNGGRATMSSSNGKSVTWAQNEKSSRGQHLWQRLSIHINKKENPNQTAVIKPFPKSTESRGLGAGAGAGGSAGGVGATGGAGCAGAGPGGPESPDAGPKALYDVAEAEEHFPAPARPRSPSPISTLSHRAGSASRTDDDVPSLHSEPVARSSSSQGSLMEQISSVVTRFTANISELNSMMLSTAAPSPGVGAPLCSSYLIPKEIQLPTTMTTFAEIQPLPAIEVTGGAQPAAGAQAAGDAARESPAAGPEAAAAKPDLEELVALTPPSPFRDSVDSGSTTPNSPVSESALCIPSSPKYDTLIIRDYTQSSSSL

[2] = Half life in mouse liver microsomes
[3] = Half life in rat liver microsomes
[4] = Half life in human liver microsomes
[5] = biological target: T1, Metabotropic glutamate receptor 5; experiment: Negative allosteric modulation of human mGluR5 expressed in HEK293 cells assessed as calcium mobilization at 1 uM by FLIPR assay; type: functional, cell-based
Target sequence in this assay (P41594 21-1212 limits assumed): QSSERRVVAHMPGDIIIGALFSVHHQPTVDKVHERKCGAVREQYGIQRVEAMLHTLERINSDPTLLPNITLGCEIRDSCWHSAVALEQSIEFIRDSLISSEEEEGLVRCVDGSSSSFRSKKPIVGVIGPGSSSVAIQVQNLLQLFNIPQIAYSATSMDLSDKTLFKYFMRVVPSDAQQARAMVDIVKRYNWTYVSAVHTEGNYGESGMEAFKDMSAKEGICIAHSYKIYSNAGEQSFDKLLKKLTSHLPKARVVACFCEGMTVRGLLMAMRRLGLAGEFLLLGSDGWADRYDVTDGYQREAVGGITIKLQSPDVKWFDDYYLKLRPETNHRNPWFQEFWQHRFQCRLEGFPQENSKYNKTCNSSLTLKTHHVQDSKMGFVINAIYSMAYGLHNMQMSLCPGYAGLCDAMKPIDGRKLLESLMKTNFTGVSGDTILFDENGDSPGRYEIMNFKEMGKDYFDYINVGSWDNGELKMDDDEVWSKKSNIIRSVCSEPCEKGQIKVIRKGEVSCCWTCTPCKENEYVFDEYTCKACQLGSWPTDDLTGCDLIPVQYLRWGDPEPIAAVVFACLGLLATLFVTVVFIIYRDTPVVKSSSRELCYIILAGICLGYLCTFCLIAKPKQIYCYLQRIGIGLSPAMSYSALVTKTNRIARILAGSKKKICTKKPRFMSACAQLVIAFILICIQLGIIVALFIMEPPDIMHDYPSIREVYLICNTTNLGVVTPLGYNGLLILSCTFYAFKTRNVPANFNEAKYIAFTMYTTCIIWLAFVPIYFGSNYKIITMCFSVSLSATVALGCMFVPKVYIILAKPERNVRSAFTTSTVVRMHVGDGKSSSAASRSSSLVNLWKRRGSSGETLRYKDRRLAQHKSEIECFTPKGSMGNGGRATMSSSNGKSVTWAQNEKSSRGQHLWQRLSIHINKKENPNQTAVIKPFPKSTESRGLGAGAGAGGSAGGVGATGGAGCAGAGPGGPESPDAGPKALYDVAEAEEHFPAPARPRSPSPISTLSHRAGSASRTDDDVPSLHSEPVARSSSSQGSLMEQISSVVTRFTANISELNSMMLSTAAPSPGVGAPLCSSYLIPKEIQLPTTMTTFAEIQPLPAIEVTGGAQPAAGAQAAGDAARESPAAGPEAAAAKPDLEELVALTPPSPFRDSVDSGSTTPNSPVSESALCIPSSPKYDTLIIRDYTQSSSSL

[6] = biological target: T1, Metabotropic glutamate receptor 5; experiment: Negative allosteric modulation of human mGluR5 expressed in HEK293 cells assessed as calcium mobilization at 2 uM by FLIPR assay; type: functional, cell-based
Target sequence in this assay (P41594 21-1212 limits assumed): as above

[7] = biological target: T1, Metabotropic glutamate receptor 5; experiment: Negative allosteric modulation of human mGluR5 expressed in HEK293 cells assessed as calcium mobilization at 10 uM by FLIPR assay; type: functional, cell-based
Target sequence in this assay (P41594 21-1212 limits assumed): as above

[8] = Half life in rat plasma; type: ADME, cell-free
Mus musculus [9] = experiment: Antidepressant activity in ICR mouse assessed as decrease in immobility time at 10 mg/kg, po administered 1 hr before test measured for 4 mins following training for 2 mins by forced swimming test; type: functional; parameters: scale not given: the % may be the effect or the level left
In short: (§1)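 Mouse forced swim test: ICR mice dosed orally 1 h before testing; 2 min training, then immobility duration recorded over 4 min. Activity expressed as % decrease in immobility duration. Mean ± SEM, n = 8; Dunnett's multiple comparisons after one-way ANOVA (p < 0.05).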

Mus musculus [10] = experiment: Antidepressant activity in ICR mouse assessed as decrease in immobility time at 50 mg/kg, po administered 1 hr before test measured for 4 mins following training for 2 mins by forced swimming test; type: functional; parameters: scale not given: the % may be the effect or the level left; in short: as §1

IC50 [1]: 90.8 nM
half-life ([2]; liver microsomes): 0.217 h
half-life ([3]; liver microsomes): 1.12 h
half-life ([4]; liver microsomes): 0.433 h
SMILES: Cc1ccc(NC(=O)c2nn(C)c(-c3ccc(F)cc3)c2C)nc1

inhibition [5]: 11.6%
SMILES: Cc1cccc(NC(=O)c2nn(C)c(OC3CCOCC3)c2C)n1

inhibition [6]: 5.6%
SMILES: Cc1cccc(NC(=O)c2nn(C)c(OC3CCNCC3)c2C)n1

IC50 [1]: 88.3 nM
half-life ([2]; microsomes): 0.533 h
half-life ([3]; microsomes): 1.83 h
half-life ([4]; microsomes): > 5 h
SMILES: Cc1nc(C(=O)Nc2ccc(F)cn2)c(C)n1-c1ccc(F)cc1

IC50 [1]: 27 nM
SMILES: Cc1cccc(NC(=O)c2nn(C)c3c2CCCC3)n1

inhibition [7]: 26%
SMILES: Cc1cccc(NC(=O)c2nn(C)c(-c3ccccc3)c2-c2ccccc2)n1

IC50 [1]: 95 nM
half-life [8]: < 1 h
SMILES: Cc1cccc(NC(=O)c2cc(-c3ccccc3)n(C)n2)n1

IC50 [1]: 130 nM
half-life ([2]; liver microsomes): 1.63 h
half-life ([3]; liver microsomes): 0.967 h
half-life ([4]; liver microsomes): 4.48 h
SMILES: Cc1c(C(=O)Nc2cccc(C(F)(F)F)n2)nn(C)c1-c1ccc(F)cc1

IC50 [1]: 63 nM
SMILES: O=C(Nc1cccc(Cl)c1)c1noc2c1CCC2

IC50 [1]: 10.3 nM
half-life ([2]; microsomes): 0.65 h
half-life ([3]; microsomes): > 5 h
half-life ([4]; microsomes): > 5 h
SMILES: Cc1c(C(=O)Nc2ccc(F)cn2)nn(C)c1-c1ccc(F)cc1
Activity (Mus musculus [9]): 36.8%

IC50 [1]: 77 nM
SMILES: Cc1nc(C(=O)Nc2cccc(C#N)n2)c(C)n1-c1ccc(F)cc1

IC50 [1]: 5.3 nM
half-life ([2]; liver microsomes): 0.3 h
half-life ([3]; liver microsomes): 1.07 h
half-life ([4]; liver microsomes): 0.533 h
SMILES: Cc1cccc(NC(=O)c2nn(C)c(-c3cc(F)cc(F)c3)c2C)n1

IC50 [1]: 1300 nM
SMILES: Cc1cccc(NC(=O)c2nn(C)c(OCC3CCCCC3)c2C)n1

IC50 [1]: 25 nM
half-life ([2]; liver microsomes): 0.467 h
half-life ([3]; liver microsomes): 0.133 h
half-life ([4]; liver microsomes): 1.38 h
SMILES: Cc1cccc(NC(=O)c2nn(C)c(C3CCCCC3)c2C)n1

IC50 [1]: 3.7 nM
half-life ([2]; liver microsomes): 0.633 h
half-life ([3]; liver microsomes): 1.27 h
half-life ([4]; liver microsomes): 1.12 h
SMILES: Cc1cccc(NC(=O)c2nn(C)c(-c3ccc(F)cc3F)c2C)n1
Activity (Mus musculus [9]): 25.7%

IC50 [1]: 20 nM
SMILES: Fc1ccc2nc(CCC#Cc3ccccn3)cn2c1 [DIPRAGLURANT]
Activity (Mus musculus [10]): 44.3%

SMILES: Cc1cccc(NC(=O)c2nn(C)c3ccccc23)n1
IC50 [1]: > 1000 nM

IC50 [1]: 5.3 nM
SMILES: Cc1ccc(-c2c(C)c(C(=O)Nc3cccc(C)n3)nn2C)cc1
Activity (Mus musculus [9]): 30.8%

IC50 [1]: 27 nM
SMILES: CCc1c(C(=O)Nc2cccc(C)n2)nn(C)c1-c1ccccc1

IC50 [1]: 147 nM
SMILES: COc1ccc(-n2c(C)nc(C(=O)Nc3cccc(C)n3)c2C)cc1

IC50 [1]: 92 nM
SMILES: Cc1cccc(NC(=O)c2nn(C)c(OC3CCCCC3)c2C)n1

IC50 [1]: 301 nM
SMILES: Cc1c(C(=O)Nc2ccncc2)nn(C)c1-c1ccc(F)cc1

IC50 [1]: 24.2 nM
half-life ([2]; liver microsomes): 0.617 h
half-life ([3]; liver microsomes): 1.13 h
half-life ([4]; liver microsomes): 1.6 h
SMILES: Cc1nc(C(=O)Nc2cccc(F)n2)c(C)n1-c1ccc(F)cc1

IC50 [1]: 16.4 nM
half-life ([2]; microsomes): 0.75 h
half-life ([3]; microsomes): 1.02 h
half-life ([4]; microsomes): 2.03 h
SMILES: Cc1csc(NC(=O)c2nn(C)c(-c3ccc(F)cc3)c2C)n1
Activity (Mus musculus [9]): 32.8%

IC50 [1]: 14.5 nM
half-life ([2]; microsomes): 1.17 h
half-life ([3]; microsomes): 1.45 h
half-life ([4]; microsomes): 1.27 h
SMILES: Cc1cccc(NC(=O)c2nc(C)n(-c3ccc(F)c(Cl)c3)c2C)n1

IC50 [1]: > 1000 nM
SMILES: Cc1cccc(NC(=O)c2c3c(nn2C)CCCC3)n1

IC50 [1]: 645 nM
SMILES: Cc1cccc(NC(=O)c2nn(C)c(-c3ccc(N(C)C)cc3)c2C)n1

IC50 [1]: 139 nM
half-life ([2]; liver microsomes): 1.43 h
half-life ([3]; liver microsomes): 0.733 h
half-life ([4]; liver microsomes): 1 h
SMILES: Cc1nc(NC(=O)c2nc(C)n(-c3ccc(F)cc3)c2C)ccc1F

IC50 [1]: 17 nM
half-life ([2]; liver microsomes): 1.18 h
half-life ([3]; liver microsomes): 1.58 h
half-life ([4]; liver microsomes): > 5 h
SMILES: COc1ccc(-c2c(C)c(C(=O)Nc3cccc(C)n3)nn2C)cc1
Activity (Mus musculus [9]): 14.4%
